{
  "source": "paper PMC11387822",
  "about": "(Scientific Reports, 2024)",
  "key": {"AChE [1]": {"molecular_target": "T1, AChE (Homo sapiens, UniProt P22303)", "T1 sequence (P22303 32-614)": "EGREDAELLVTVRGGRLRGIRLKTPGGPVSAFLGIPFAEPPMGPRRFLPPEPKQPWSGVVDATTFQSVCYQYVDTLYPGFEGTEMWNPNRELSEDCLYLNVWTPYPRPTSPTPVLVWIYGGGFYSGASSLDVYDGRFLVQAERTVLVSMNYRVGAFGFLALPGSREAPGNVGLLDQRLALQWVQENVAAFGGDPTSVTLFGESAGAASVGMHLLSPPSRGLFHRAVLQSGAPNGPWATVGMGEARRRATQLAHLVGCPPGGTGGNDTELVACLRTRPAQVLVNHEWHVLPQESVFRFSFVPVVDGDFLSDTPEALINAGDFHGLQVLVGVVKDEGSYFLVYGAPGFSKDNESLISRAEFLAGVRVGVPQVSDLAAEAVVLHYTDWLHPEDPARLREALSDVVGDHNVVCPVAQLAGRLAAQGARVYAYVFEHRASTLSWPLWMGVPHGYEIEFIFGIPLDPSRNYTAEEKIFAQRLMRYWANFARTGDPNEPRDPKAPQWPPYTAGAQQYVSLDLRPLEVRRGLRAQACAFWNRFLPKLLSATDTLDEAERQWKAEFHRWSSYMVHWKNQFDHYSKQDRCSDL", "experiment": "In vitro AChE inhibitory activity", "assay_type": "biochemical", "conditions": "for AChE IC50: mean ± SD (n = 3)"}, "BuChE": {"molecular_target": "BuChE (Homo sapiens, UniProt P06276)", "sequence (P06276 29-602)": "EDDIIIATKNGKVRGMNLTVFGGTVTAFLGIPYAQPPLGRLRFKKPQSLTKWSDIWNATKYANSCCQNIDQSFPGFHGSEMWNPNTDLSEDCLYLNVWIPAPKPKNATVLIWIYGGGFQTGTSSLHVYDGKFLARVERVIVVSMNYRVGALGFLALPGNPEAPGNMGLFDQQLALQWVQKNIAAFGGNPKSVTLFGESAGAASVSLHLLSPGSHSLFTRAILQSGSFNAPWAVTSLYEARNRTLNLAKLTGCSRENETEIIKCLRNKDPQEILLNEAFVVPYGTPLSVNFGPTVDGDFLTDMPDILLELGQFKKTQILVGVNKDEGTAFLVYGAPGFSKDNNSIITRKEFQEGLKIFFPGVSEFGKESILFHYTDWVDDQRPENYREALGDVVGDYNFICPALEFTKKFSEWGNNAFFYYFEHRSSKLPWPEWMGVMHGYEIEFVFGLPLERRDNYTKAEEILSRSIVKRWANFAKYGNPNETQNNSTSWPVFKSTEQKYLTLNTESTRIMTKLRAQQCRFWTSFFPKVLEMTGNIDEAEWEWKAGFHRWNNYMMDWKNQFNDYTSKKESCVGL", "experiment": "In vitro BuChE inhibitory activity", "assay_type": "biochemical", "conditions": "for BuChE IC50: mean ± SD (n = 3)"}, "BACE1": {"molecular_target": "BACE1 (Homo sapiens, UniProt P56817)", "sequence (P56817 46-501)": "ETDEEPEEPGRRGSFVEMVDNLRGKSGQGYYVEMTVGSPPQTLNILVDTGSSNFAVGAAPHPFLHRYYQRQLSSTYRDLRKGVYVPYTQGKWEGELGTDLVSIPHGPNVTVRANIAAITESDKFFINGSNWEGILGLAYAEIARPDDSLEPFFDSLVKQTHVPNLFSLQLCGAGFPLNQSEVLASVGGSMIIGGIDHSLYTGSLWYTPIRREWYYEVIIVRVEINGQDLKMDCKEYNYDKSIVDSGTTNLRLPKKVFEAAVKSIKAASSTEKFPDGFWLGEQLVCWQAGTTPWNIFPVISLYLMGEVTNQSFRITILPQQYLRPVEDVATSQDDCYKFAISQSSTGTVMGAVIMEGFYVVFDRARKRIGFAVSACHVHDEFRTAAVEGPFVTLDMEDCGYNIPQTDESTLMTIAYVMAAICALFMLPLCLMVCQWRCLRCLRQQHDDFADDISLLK", "experiment": "BACE1 inhibitory activity, FRET-based assay kit", "assay_type": "biochemical"}, "[2]": {"experiment": "Metal chelating activity by UV-visible spectrometry, mole ratio method", "assay_type": "physicochemical", "conditions": "UV 200-600 nm, methanol, 5d 20 μM, Fe3+ 0-50 μM, 30 min room temperature", "in_short": "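Test compound (20 μM in absolute methanol) was titrated with FeCl3 (0–50 μM Fe3+) and incubated 30 min at room temperature. UV absorption from 200 to 600 nm was recorded with and without Fe3+ in a 1 cm quartz cuvette. Complex stoichiometry was taken from the mole ratio method.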"}, "AChE [3]": {"molecular_target": "T1, AChE", "experiment": "Kinetic characterization of AChE inhibition", "assay_type": "biochemical"}},
  "note": "Entries after “also recorded” stand apart in the source; their conditions may differ.",
  "data": [
    {"smiles": "Cn1cc(-c2cc(C(=O)NN=Cc3ccccc3)no2)c2ccccc21", "note": "[Compound 5a, N'-Benzylidene-5-(1-methyl-1H-indol-3-yl)isoxazole-3-carbohydrazide]", "values": [
      {"measurement": "AChE IC50", "setting": "AChE [1]", "result": "no inhibitory potencies"},
      {"measurement": "BuChE IC50", "setting": "BuChE", "result": "no inhibitory potencies"}
    ]},
    {"smiles": "Cn1cc(-c2cc(C(=O)NN=Cc3ccccc3O)no2)c2ccccc21", "note": "[Compound 5b, N'-(2-Hydroxybenzylidene)-5-(1-methyl-1H-indol-3-yl)isoxazole-3-carbohydrazide]", "values": [
      {"measurement": "IC50", "setting": "BACE1", "result": "2.79 ± 0.52", "unit": "µM"},
      {"measurement": "IC50", "setting": "BuChE", "result": "92.8 ± 2.29", "unit": "µM"}
    ]},
    {"smiles": "COc1cccc(C=NNC(=O)c2cc(-c3cn(C)c4ccccc34)on2)c1", "note": "[Compound 5d, N'-(3-Methoxybenzylidene)-5-(1-methyl-1H-indol-3-yl)isoxazole-3-carbohydrazide]", "values": [
      {"measurement": "IC50", "setting": "BACE1", "result": "2.85 ± 0.09", "unit": "µM"},
      {"measurement": "metal chelating ability against Fe3+", "setting": "[2]", "result": "had biometal chelation ability"},
      {"measurement": "Ki", "setting": "AChE [3]", "result": 19.3, "unit": "µM"},
      {"measurement": "inhibition pattern on AChE", "setting": "AChE [3]; Lineweaver-Burk: Km increased, Vmax unchanged", "result": "competitive"},
      {"measurement": "IC50", "setting": "AChE [1]", "result": "29.5 ± 0.31", "unit": "µM"},
      {"measurement": "BuChE IC50", "setting": "BuChE", "result": "no notable inhibition; also recorded: no potency"}
    ]},
    {"smiles": "COc1cccc(C=NNC(=O)c2cc(-c3cn(C)c4ccccc34)on2)c1O", "note": "[Compound 5g, N'-(2-Hydroxy-3-methoxybenzylidene)-5-(1-methyl-1H-indol-3-yl)isoxazole-3-carbohydrazide]", "values": [
      {"measurement": "IC50", "setting": "AChE [1]", "result": "63.8 ± 4.04", "unit": "µM"}
    ]},
    {"smiles": "Cn1cc(-c2cc(C(=O)NN=Cc3ccccc3F)no2)c2ccccc21", "note": "[Compound 5h, N'-(2-Fluorobenzylidene)-5-(1-methyl-1H-indol-3-yl)isoxazole-3-carbohydrazide]", "values": [
      {"measurement": "AChE IC50", "setting": "AChE [1]", "result": "no potency"}
    ]},
    {"smiles": "Cn1cc(-c2cc(C(=O)NN=Cc3ccccc3Cl)no2)c2ccccc21", "note": "[Compound 5i, N'-(2-Chlorobenzylidene)-5-(1-methyl-1H-indol-3-yl)isoxazole-3-carbohydrazide]", "values": [
      {"measurement": "AChE IC50", "setting": "AChE [1]", "result": "no potency"}
    ]},
    {"smiles": "Cn1cc(-c2cc(C(=O)NN=Cc3cccc(Br)c3)no2)c2ccccc21", "note": "[Compound 5j, N'-(3-Bromobenzylidene)-5-(1-methyl-1H-indol-3-yl)isoxazole-3-carbohydrazide]", "values": [
      {"measurement": "IC50", "setting": "BACE1", "result": "1.99 ± 0.15", "unit": "µM"},
      {"measurement": "AChE IC50", "setting": "AChE [1]", "result": "no potency"}
    ]},
    {"smiles": "Cn1cc(-c2cc(C(=O)NN=Cc3cccc([N+](=O)[O-])c3)no2)c2ccccc21", "note": "[Compound 5k, N'-(3-Nitrobenzylidene)-5-(1-methyl-1H-indol-3-yl)isoxazole-3-carbohydrazide]", "values": [
      {"measurement": "IC50", "setting": "BuChE", "result": "71.3 ± 0.76", "unit": "µM"}
    ]}
  ]
}
